Data published in ChEMBL document CHEMBL1127530 (J Med Chem, 1994).

test system: NIH3T3; assay: Cytotoxic effect on 3T3 cells; type: functional, cell-based; conditions: Mus musculus
Procedure, shortened: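 3T3 parental fibroblasts, 2 × 10^4 cells in DMEM with 10% fetal calf serum; compounds dissolved or suspended in DMF or DMSO, final solvent ≤0.5% v/v. Value is the mean of two determinations.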

| Compound | IC50 |
| --- | --- |
| O=c1c(O)c(-c2ccc(O)c(O)c2)oc2cc(O)cc(O)c12 [QUERCETIN] | 39.5 µM |
| Oc1cccc(-c2nc3ccc(O)cc3s2)c1 | 30.5 µM |
| O=c1c(-c2ccc(O)cc2)coc2cc(O)cc(O)c12 [GENISTEIN] | 24 µM |
| Oc1ccc(-c2nc3cc(O)c(O)cc3s2)cc1 | 13.5 µM |
| Oc1ccc(-c2nc3cc(O)ccc3s2)cc1 | 25 µM |
| Oc1cc(O)c2nc(-c3ccc(O)c(O)c3)sc2c1 | 47 µM |
| Oc1ccc(-c2nc3ccc(O)cc3s2)cc1 | 11 µM |
| Oc1ccc2nc(-c3ccccc3)sc2c1 | 79.5 µM |
| Oc1ccc(-c2nc3cc(O)c(O)cc3s2)cc1O | 56.5 µM |
| CC/C(=C(/CC)c1ccc(O)cc1)c1ccc(O)cc1 [DIETHYLSTILBESTROL] | 2.5 µM |
| Oc1ccc(-c2nc3ccccc3s2)cc1 | 71.5 µM |
| Oc1ccc(-c2nc3c(O)cc(O)cc3s2)cc1 | 20 µM |
| Oc1ccc2nc(-c3ccc(O)c(O)c3)sc2c1 | 6 µM |

test system: ANN-1; assay: Cytotoxic effect on v-abl transformed murine ANN-1 cells; type: functional, cell-based; conditions: Mus musculus
Procedure, shortened: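 Abelson virus-transformed ANN-1 murine fibroblasts expressing the gag-abl tyrosine kinase, 2 × 10^4 cells in DMEM with 10% fetal calf serum; compounds in DMF or DMSO, final solvent ≤0.5% v/v. Value is the mean of two determinations.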

| Compound | IC50 |
| --- | --- |
| O=c1c(O)c(-c2ccc(O)c(O)c2)oc2cc(O)cc(O)c12 [QUERCETIN] | 32.5 µM |
| Oc1cccc(-c2nc3ccc(O)cc3s2)c1 | 17 µM |
| O=c1c(-c2ccc(O)cc2)coc2cc(O)cc(O)c12 [GENISTEIN] | 8 µM |
| Oc1ccc(-c2nc3cc(O)c(O)cc3s2)cc1 | 9 µM |
| Oc1ccc(-c2nc3cc(O)ccc3s2)cc1 | 25.5 µM |
| Oc1cc(O)c2nc(-c3ccc(O)c(O)c3)sc2c1 | 58.5 µM |
| Oc1ccc(-c2nc3ccc(O)cc3s2)cc1 | 13.5 µM |
| Oc1ccc2nc(-c3ccccc3)sc2c1 | 71 µM |
| Oc1ccc(-c2nc3cc(O)c(O)cc3s2)cc1O | 32 µM |
| CC/C(=C(/CC)c1ccc(O)cc1)c1ccc(O)cc1 [DIETHYLSTILBESTROL] | 3 µM |
| Oc1ccc(-c2nc3ccccc3s2)cc1 | 77 µM |
| Oc1ccc(-c2nc3c(O)cc(O)cc3s2)cc1 | 21.5 µM |
| Oc1ccc2nc(-c3ccc(O)c(O)c3)sc2c1 | 5.5 µM |

test system: HFF; assay: (§1) Inhibition of EGF-induced mitogenesis in human foreskin fibroblasts; type: functional, cell-based; conditions: not given

| Compound | IC50 |
| --- | --- |
| Oc1cc(O)c2nc(-c3ccc(O)c(O)c3)sc2c1 | 7 µM |
| Oc1ccc(-c2nc3ccc(O)cc3s2)cc1 | 13 µM |
| Oc1ccc(-c2nc3c(O)cc(O)cc3s2)cc1 | 7 µM |

test system: HFF; assay: as §1; type: functional, cell-based; conditions: not given

| Compound | IC50 |
| --- | --- |
| Oc1cc(O)c2nc(-c3ccc(O)c(O)c3)sc2c1 | 9 µM |
| Oc1ccc(-c2nc3ccc(O)cc3s2)cc1 | 6.5 µM |
| Oc1ccc(-c2nc3c(O)cc(O)cc3s2)cc1 | 16 µM |

test system: HFF; assay: Inhibition of PDGF-induced mitogenesis in human foreskin fibroblasts; type: functional, cell-based; conditions: not given

| Compound | IC50 |
| --- | --- |
| O=c1c(O)c(-c2ccc(O)c(O)c2)oc2cc(O)cc(O)c12 [QUERCETIN] | 100 µM |
| Oc1cc(O)c2nc(-c3ccc(O)c(O)c3)sc2c1 | 68 µM |
| Oc1ccc(-c2nc3ccc(O)cc3s2)cc1 | 14 µM |
| Oc1ccc(-c2nc3c(O)cc(O)cc3s2)cc1 | 20 µM |

test system: MCF7; assay: Cytotoxic effect on MCF-7 human breast carcinoma cells; type: functional, cell-based; conditions: not given

| Compound | IC50 |
| --- | --- |
| O=c1c(O)c(-c2ccc(O)c(O)c2)oc2cc(O)cc(O)c12 [QUERCETIN] | 24 µM |
| Oc1cccc(-c2nc3ccc(O)cc3s2)c1 | 2.7 µM |
| O=c1c(-c2ccc(O)cc2)coc2cc(O)cc(O)c12 [GENISTEIN] | 15.1 µM |
| Oc1ccc(-c2nc3cc(O)c(O)cc3s2)cc1 | 8.4 µM |
| Oc1ccc(-c2nc3cc(O)ccc3s2)cc1 | 41.4 µM |
| Oc1cc(O)c2nc(-c3ccc(O)c(O)c3)sc2c1 | 41.3 µM |
| Oc1ccc(-c2nc3ccc(O)cc3s2)cc1 | 25 µM |
| Oc1ccc2nc(-c3ccccc3)sc2c1 | 27.3 µM |
| Oc1ccc(-c2nc3cc(O)c(O)cc3s2)cc1O | 5.1 µM |
| CC/C(=C(/CC)c1ccc(O)cc1)c1ccc(O)cc1 [DIETHYLSTILBESTROL] | 5 µM |
| Oc1ccc(-c2nc3ccccc3s2)cc1 | 27 µM |
| Oc1ccc(-c2nc3c(O)cc(O)cc3s2)cc1 | 33.3 µM |
| Oc1ccc2nc(-c3ccc(O)c(O)c3)sc2c1 | 17.6 µM |

test system: WiDr; assay: Cytotoxic effect on WiDr human colon cells; type: functional, cell-based; conditions: not given

| Compound | IC50 |
| --- | --- |
| O=c1c(O)c(-c2ccc(O)c(O)c2)oc2cc(O)cc(O)c12 [QUERCETIN] | 40.2 µM |
| Oc1cccc(-c2nc3ccc(O)cc3s2)c1 | 18.3 µM |
| O=c1c(-c2ccc(O)cc2)coc2cc(O)cc(O)c12 [GENISTEIN] | 27.7 µM |
| Oc1ccc(-c2nc3cc(O)c(O)cc3s2)cc1 | 24.7 µM |
| Oc1ccc(-c2nc3cc(O)ccc3s2)cc1 | 62.2 µM |
| Oc1cc(O)c2nc(-c3ccc(O)c(O)c3)sc2c1 | 47.7 µM |
| Oc1ccc(-c2nc3ccc(O)cc3s2)cc1 | 67.2 µM |
| Oc1ccc2nc(-c3ccccc3)sc2c1 | 45.2 µM |
| Oc1ccc(-c2nc3cc(O)c(O)cc3s2)cc1O | 34.2 µM |
| Oc1ccc(-c2nc3ccccc3s2)cc1 | 68.7 µM |
| Oc1ccc(-c2nc3c(O)cc(O)cc3s2)cc1 | 31.2 µM |
| Oc1ccc2nc(-c3ccc(O)c(O)c3)sc2c1 | 23 µM |

molecular target: Epidermal growth factor receptor (Homo sapiens) (UniProt P00533); conditions: A-431, 150 uM
Sequence (P00533 whole entry): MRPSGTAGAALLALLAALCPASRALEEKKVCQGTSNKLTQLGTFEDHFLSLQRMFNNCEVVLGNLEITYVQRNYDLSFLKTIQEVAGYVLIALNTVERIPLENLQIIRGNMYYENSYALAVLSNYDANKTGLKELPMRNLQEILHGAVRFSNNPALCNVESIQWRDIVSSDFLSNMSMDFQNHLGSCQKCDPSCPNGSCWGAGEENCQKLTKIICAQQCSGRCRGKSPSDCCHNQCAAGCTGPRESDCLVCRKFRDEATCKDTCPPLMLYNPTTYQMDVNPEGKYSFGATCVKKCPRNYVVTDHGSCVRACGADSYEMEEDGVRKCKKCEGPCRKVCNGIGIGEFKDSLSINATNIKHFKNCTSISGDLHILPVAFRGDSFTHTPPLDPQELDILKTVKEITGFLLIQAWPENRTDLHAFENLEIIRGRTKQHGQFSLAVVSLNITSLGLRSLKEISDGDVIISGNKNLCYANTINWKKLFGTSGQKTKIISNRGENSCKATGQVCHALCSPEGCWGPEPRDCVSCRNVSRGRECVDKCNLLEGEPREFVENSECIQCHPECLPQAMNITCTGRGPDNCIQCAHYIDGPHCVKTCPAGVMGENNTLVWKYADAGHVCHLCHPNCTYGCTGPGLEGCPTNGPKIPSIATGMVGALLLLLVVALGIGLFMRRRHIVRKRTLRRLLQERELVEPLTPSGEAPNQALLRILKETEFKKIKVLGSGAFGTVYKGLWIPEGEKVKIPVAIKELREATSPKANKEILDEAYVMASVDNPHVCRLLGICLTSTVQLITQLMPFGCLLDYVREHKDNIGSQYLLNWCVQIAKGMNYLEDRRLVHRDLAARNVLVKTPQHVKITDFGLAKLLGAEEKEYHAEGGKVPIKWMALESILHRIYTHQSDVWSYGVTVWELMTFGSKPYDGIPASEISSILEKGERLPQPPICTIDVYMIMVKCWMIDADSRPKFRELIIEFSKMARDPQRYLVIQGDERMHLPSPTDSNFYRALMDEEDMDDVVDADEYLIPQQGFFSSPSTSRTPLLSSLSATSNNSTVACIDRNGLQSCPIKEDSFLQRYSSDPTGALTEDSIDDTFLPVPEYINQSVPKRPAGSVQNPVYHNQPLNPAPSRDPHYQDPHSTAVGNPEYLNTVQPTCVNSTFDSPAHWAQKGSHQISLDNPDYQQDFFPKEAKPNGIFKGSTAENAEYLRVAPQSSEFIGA

| inhibition | Compound |
| --- | --- |
| 42% | Oc1ccc(-c2nc3ccc(O)cc3s2)cc1 |
| 38% | Oc1ccc(-c2nc3cc(O)c(O)cc3s2)cc1O |
